Measurements pooled from the literature.
RPS6KA5: Ribosomal protein S6 kinase alpha-5 (RPS6KA5, Homo sapiens, UniProt O75582)
RPS6KA5 C-terminal kinase domain: Ribosomal protein S6 kinase alpha-5, C-terminal kinase domain (RPS6KA5, Homo sapiens, UniProt O75582)
RPS6KA5 N-terminal kinase domain: Ribosomal protein S6 kinase alpha-5, N-terminal kinase domain (RPS6KA5, Homo sapiens, UniProt O75582)

`CNC(=O)c1cc(Oc2ccc(NC(=O)Nc3ccc(Cl)c(C(F)(F)F)c3)cc2)ccn1` gave an inhibition of -5% (RPS6KA5; enzyme activity, inhibitor; 0.3 µM).
`CC(C)(C)c1nc2c(s1)c1nc(N)ncc1c1ccc(NS(=O)(=O)c3c(F)cccc3F)c(F)c12` has a remaining activity of 95% (RPS6KA5; enzyme activity, inhibitor, radiometric; 1 µM).
`Oc1cccc(-c2nc(N3CCOCC3)c3oc4ncccc4c3n2)c1` gave a remaining activity of 105% (RPS6KA5; enzyme activity, inhibitor; 10 µM).
`Oc1ccc(-c2nc(-c3ccncc3)c(-c3ccc(F)cc3)[nH]2)cc1` has a remaining signal of 107% (RPS6KA5; cell-free assay; 0.5 µM).
`CC(C)(O)[C@H]1CC[C@H](Nc2ccc3ncc(-c4cccc(C(F)(F)F)c4)n3n2)CC1` gave a remaining activity of 98.9% (RPS6KA5; enzyme activity, inhibitor; 1 µM).
`CN1CC(Oc2cnc(C#N)cc2-c2ccn3nc(NC(=O)C4CC4)cc3c2)C1` gave an inhibition of -7% (RPS6KA5; enzyme activity, inhibitor; 1 µM).
For `COc1cc(Nc2cnc(C#N)c(O[C@H](C)CN(C)C)n2)ncc1-c1cnn(C)c1`, the remaining activity was 86% (RPS6KA5; enzyme activity, inhibitor, radiometric; 1 µM).
With `COc1cc(/C=C/C(=O)CC(=O)/C=C/c2ccc(O)c(OC)c2)ccc1O` the activity vs control was 92% (RPS6KA5; enzyme activity, inhibitor; 1 µM).
The activity vs control of `Cc1ccc(C(=O)NCc2ccsc2)cc1C#Cc1cn(C(C)C)c2ncnc(N)c12` is reported as 104% (RPS6KA5; enzyme activity, inhibitor; 1 µM).
The remaining binding of `Cc1c(NC(=O)c2cc(C(N)=O)nc3cc(F)ccc23)c(C(F)(F)F)nn1Cc1ccc(C(C)(C)C)cc1` is reported as 89% (RPS6KA5 C-terminal kinase domain; cell-free assay, competition with immobilised ligand; 1 µM).
With `Cc1ccc(NC(=O)c2ccc(C)c(C(F)(F)F)c2)cc1C#Cc1nn(C2CCC(O)CC2)c2ncnc(N)c12` (stereo not drawn) the remaining signal was 95% (RPS6KA5; cell-free assay; 10 µM).
For `CNC(=O)c1ccc(Nc2ncc(C(F)(F)F)c(NCc3nccnc3N(C)S(C)(=O)=O)n2)cc1`, the remaining binding was 81% (RPS6KA5 N-terminal kinase domain; cell-free assay, competition with immobilised ligand; 0.1 µM).
The remaining activity of `Nc1nc(NC2CCCCC2)sc1C(=O)c1ccccc1` is reported as 122% (RPS6KA5; enzyme activity, inhibitor; 10 µM).
For `Cn1c(=O)n(-c2ccc(C(C)(C)C#N)cc2)c2c3cc(-c4cnc5ccccc5c4)ccc3ncc21`, the remaining activity was 102% (RPS6KA5; enzyme activity, inhibitor; 10 µM).
`C[C@H]1CCN(c2nccc(-c3cnn4ncccc34)n2)C1` gave a remaining binding of 100% (RPS6KA5 C-terminal kinase domain; binding, competition with immobilised ligand; 1 µM).
`CC1=C(C#N)C(c2ccc3c(c2)c(NC(=O)c2ccccc2C)nn3C)C(C#N)=C(C)N1` has a remaining binding of 91% (RPS6KA5 N-terminal kinase domain; cell-free assay, competition with immobilised ligand; 1 µM).
`Cc1ccc(C(=O)Nc2ccc(CN3CCN(C)CC3)c(C(F)(F)F)c2)cc1C#Cc1cnc2cccnn12` has a remaining activity of 92% (RPS6KA5; enzyme activity, inhibitor; 23.5 nM).
For `CNCc1ccc(-c2cc(-c3nc(-c4ccc(S(=O)(=O)C(C)C)cc4)cnc3N)on2)cc1`, the inhibition was 0% (RPS6KA5; enzyme activity, inhibitor; 0.4 µM).
With `Cc1cnc(NC2CCOCC2)nc1-n1cnc(C(=O)NC(CN)c2cc(F)cc(Cl)c2)c1` (stereo not drawn) the remaining activity was 74% (RPS6KA5; enzyme activity, inhibitor, radiometric; 1 µM).
`Nc1c(C(=O)NCc2ccc(C(=O)NCCCC3CCCCC3)cc2)cnn1-c1ccccc1` gave a remaining binding of 94% (RPS6KA5 N-terminal kinase domain; cell-free assay, competition with immobilised ligand; 0.1 µM).
With `O=C(Nc1cnn(-c2csc(C(=O)NC3COC3)c2)c1)Nc1ccccc1Cl` the remaining activity was 89.5% (RPS6KA5; enzyme activity, inhibitor; 5 µM).
The remaining binding of `O=C(O)[C@@H]1[C@@H](Cn2nnc3ccccc3c2=O)CC[C@H]1C(=O)c1ccc(OCCC2CCOCC2)cc1` is reported as 100% (RPS6KA5 N-terminal kinase domain; cell-free assay, competition with immobilised ligand; 1 µM).
For `CN(c1ncccc1CNc1nc(Nc2ccc3c(c2)CC(=O)N3)ncc1C(F)(F)F)S(C)(=O)=O`, the inhibition was 31.9% (RPS6KA5; enzyme activity, inhibitor; 1 µM).
For `Nc1ncnc2occ(-c3ccc(NC(=O)Nc4cc(C(F)(F)F)ccc4F)cc3)c12`, the remaining signal was 2.2% (RPS6KA5 N-terminal kinase domain; cell-free assay, inhibitor; 20 µM).
`N[C@H]1CCN(c2nccc(-c3cnn4ncccc34)n2)C1` has a remaining binding of 100% (RPS6KA5 C-terminal kinase domain; binding, competition with immobilised ligand; 1 µM).
For `Cc1cc(NC(=O)c2cccc3cc(-c4cccc5[nH]nc(N)c45)ccc23)ccc1F`, the activity vs control was 94% (RPS6KA5; enzyme activity, inhibitor; 0.1 µM).
`COc1cc(-c2cn(C3CCc4c(F)cccc4N(CC(F)(F)F)C3=O)nn2)ccc1-n1cnc(C)c1` (stereo not drawn) has a remaining binding of 100% (RPS6KA5 N-terminal kinase domain; cell-free assay, competition with immobilised ligand; 1 µM).
The remaining signal of `CCN(CC)CCNC(=O)c1c(C)[nH]c(/C=C2\C(=O)Nc3ccc(F)cc32)c1C` is reported as 60.1% (RPS6KA5; cell-free assay; 0.5 µM).
With `CC(=O)N1CCC(c2ccc(C(=O)NC3=NCCN3)cc2C(F)(F)F)CC1` the remaining binding was 70% (RPS6KA5 C-terminal kinase domain; cell-free assay, competition with immobilised ligand; 1 µM).
`c1cnn2ncc(-c3ccnc(N4CCC45COC5)n3)c2c1` has a remaining binding of 100% (RPS6KA5 C-terminal kinase domain; binding, competition with immobilised ligand; 1 µM).
For `COc1cc2ncnc(Nc3ccc(Oc4ccccc4)c(C)c3C)c2cc1OC`, the inhibition was 2% (RPS6KA5; enzyme activity, inhibitor; 1 µM).
The inhibition of `Cc1ccc(Nc2nccc(N(C)c3ccc4c(C)n(C)nc4c3)n2)cc1S(N)(=O)=O` is reported as 6% (RPS6KA5; enzyme activity, inhibitor; 0.3 µM).
The remaining signal of `N#CCCc1ccc2c(c1)-c1[nH]c3ccc([N+](=O)[O-])cc3c1CC(=O)N2` is reported as 94.2% (RPS6KA5; cell-free assay; 0.5 µM).
`CC1CCCN1c1nccc(-c2cnn3ncccc23)n1` (stereo not drawn) has a remaining binding of 100% (RPS6KA5 N-terminal kinase domain; binding, competition with immobilised ligand; 1 µM).
For `COc1ccc2cc(OCC3(C(=O)O)CN(C(=O)c4ccc(F)cc4)C3)ccc2c1`, the remaining binding was 100% (RPS6KA5 N-terminal kinase domain; cell-free assay, competition with immobilised ligand; 1 µM).
The remaining signal of `C[C@@H]1CCN(C(=O)CC#N)C[C@@H]1N(C)c1ncnc2[nH]ccc12` is reported as 94.8% (RPS6KA5; cell-free assay, inhibitor; 0.5 µM).
